We go through 17 compounds from ChEMBL document CHEMBL4732035, “Design, synthesis, crystal structure and anti-plasmodial evaluation of tetrahydrobenzo[4,5]thieno[2,3-d]pyrimidine derivatives” (RSC Med Chem, 2021).

Data set [1] has as its system Plasmodium falciparum. Put plainly: Antiplasmodial activity against chloroquine-resistant Plasmodium falciparum W2 assessed as growth inhibition after 48 hrs by flow cytometer. Format: functional, organism-based. To be noted: W2, 48 h. Put shortly:
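Ring-stage W2 cultures in microwells exposed 48 h to a range of compound concentrations, added from DMSO stocks. Parasites then fixed in 1% formaldehyde/PBS pH 7.4 (48 h, RT) and stained with YOYO-1 (1 nM) in 0.1% Triton X-100/PBS. Parasitemia counted by flow cytometry (forward scatter vs fluorescence). IC50 fitted from % parasitemia vs untreated controls (R2 >0.95).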

Data set [2] is described as follows: Selectivity index, ratio of IC50 for human A549 cells to IC50 for chloroquine-resistant Plasmodium falciparum W2. Format: toxicity. To be noted: read-out: Selectivity Index. Put shortly:
(§1)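 Selectivity index is cell-line IC50 (A549 for line 2, HeLa for line 3) divided by W2 IC50. Cells grown in DMEM with 10% FBS, seeded at 1 × 10^4 per well and allowed to adhere 24 h at 37 °C. They were then exposed to graded concentrations for 24 h. MTT (4 mg/mL) was added for 4 h and formazan dissolved in DMSO. IC50 from log(inhibitor)-response fits, three independent experiments.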

For data set [3], the system named is HeLa. Description: Cytotoxicity against human HeLa cells assessed as reduction in cell viability preincubated for 24 hrs measured after 4 hrs by MTT assay. Format: functional, cell-based. A digest of the protocol: (§2)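 Cells were grown in DMEM with 10% fetal bovine serum, seeded at 1 × 10^4 cells per well and left 24 h at 37 °C to adhere. A range of compound concentrations was added for 24 h. Medium was then removed, MTT solution (4 mg mL−1) added for 4 h, and formazan dissolved in DMSO. Survival was expressed against untreated wells, and IC50 was fitted by log(inhibitor)–response nonlinear regression from three independent experiments.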

The subject of data set [4] is A549. Put plainly: Cytotoxicity against human A549 cells assessed as reduction in cell viability preincubated for 24 hrs measured after 4 hrs by MTT assay. Format: functional, cell-based. Put shortly:
as §2

Data set [5] in a line: Selectivity index, ratio of IC50 for human HeLa cells to IC50 for chloroquine-resistant Plasmodium falciparum W2. Format: toxicity. As to conditions: read-out: Selectivity Index. Put shortly:
as §1

As for `Oc1ccccc1C(c1ccc(C(F)(F)F)cc1)N1CCN(c2ncnc3sc4c(c23)CCCC4)CC1` (stereo not drawn), the IC50 in data set [1] stood at 1370 nM.
Same read-out and setting: in the case of `Cc1ccc(C(c2ccccc2O)N2CCN(c3ncnc4sc5c(c34)CCCC5)CC2)cc1` (stereo not drawn) it was 1340 nM.
Consider `Oc1ccccc1C(c1ccc(OC(F)(F)F)cc1)N1CCN(c2ncnc3sc4c(c23)CCCC4)CC1` (stereo not drawn), for which the selectivity ratio in data set [2] was 6.09; in data set [5], 7.7. Moreover, the IC50 in data set [3] worked out at 9.1 µM; in data set [4], 7.2 µM; in data set [1] it was 1180 nM.
For `COc1cccc(C(c2ccc(Cl)c(Cl)c2)N2CCN(c3ncnc4sc5c(c34)CCCC5)CC2)c1O` (stereo not drawn), the IC50 in data set [1] stood at 1340 nM.
In the case of `Oc1ccccc1C(c1ccc(F)c(Cl)c1)N1CCN(c2ncnc3sc4c(c23)CCCC4)CC1` (stereo not drawn), the selectivity ratio in data set [2] turned out to be 8.01; in data set [5] it was 6.03. Moreover, the IC50 in data set [3] was 6.4 µM; in data set [4], 8.5 µM; in data set [1], 1060 nM.
Turning to `COc1cccc(C(c2ccc(OC(F)(F)F)cc2)N2CCN(c3ncnc4sc5c(c34)CCCC5)CC2)c1O` (stereo not drawn), the IC50 in data set [1] worked out at 1220 nM.
Still for that read-out and setting: the figure for `COc1ccc(C(c2ccccc2O)N2CCN(c3ncnc4sc5c(c34)CCCC5)CC2)cc1` (stereo not drawn) is 2420 nM.
As for `COc1cccc(C(c2ccc(C(F)(F)F)cc2)N2CCN(c3ncnc4sc5c(c34)CCCC5)CC2)c1O` (stereo not drawn), the selectivity ratio in data set [2] was 9.86; in data set [5] it was 9.59. In addition, the IC50 in data set [3] came to 7.1 µM; in data set [4], 7.3 µM; in data set [1] it was 749 nM.
Regarding `COc1cccc2c1C(=O)c1c(O)c3c(c(O)c1C2=O)C[C@@](O)(C(=O)CO)C[C@@H]3O[C@H]1C[C@H](N)[C@H](O)[C@H](C)O1` [DOXORUBICIN], the IC50 in data set [3] stood at 5.7 µM; in data set [4] it was 5.5 µM.
`Oc1ccccc1C(c1ccc(F)cc1)N1CCN(c2ncnc3sc4c(c23)CCCC4)CC1` (stereo not drawn): the IC50 in data set [1] was determined as 1620 nM.
Still for that read-out and setting: in the case of `COc1ccc(C(c2cccc(OC)c2O)N2CCN(c3ncnc4sc5c(c34)CCCC5)CC2)cc1` (stereo not drawn) it was 6410 nM.
In the case of `Oc1ccccc1C(c1ccc(F)c(F)c1)N1CCN(c2ncnc3sc4c(c23)CCCC4)CC1` (stereo not drawn), the selectivity ratio stood at 8.43 in data set [2] and 12.3 in data set [5]. Moreover, the results for the IC50 in data set [3], in data set [4] and in data set [1] were 12.7 µM, 8.7 µM and 1040 nM, respectively.
As for `COc1cccc(C(c2ccc(F)c(F)c2)N2CCN(c3ncnc4sc5c(c34)CCCC5)CC2)c1O` (stereo not drawn), the IC50 in data set [1] is 1130 nM.
Same read-out and setting: the figure for `COc1cccc(C(c2ccc(C)cc2)N2CCN(c3ncnc4sc5c(c34)CCCC5)CC2)c1O` (stereo not drawn) is 3960 nM.
Consider `Oc1ccccc1C(c1ccc(Cl)c(Cl)c1)N1CCN(c2ncnc3sc4c(c23)CCCC4)CC1` (stereo not drawn), for which the results for the selectivity ratio in data set [2] and in data set [5] were 15.3 and 13.7, respectively. Also, the results for the IC50 in data set [3], in data set [4] and in data set [1] were 10.3 µM, 11.5 µM and 752 nM, respectively.
Turning to `COc1cccc(C(c2ccc(F)c(Cl)c2)N2CCN(c3ncnc4sc5c(c34)CCCC5)CC2)c1O` (stereo not drawn), the IC50 in data set [1] was 1170 nM.
With `COc1cccc(C(c2ccc(F)cc2)N2CCN(c3ncnc4sc5c(c34)CCCC5)CC2)c1O` (stereo not drawn), in data set [1], the IC50 was 2260 nM.
